Measured values as given in ChEMBL document CHEMBL2040709, “Synthesis, antidepressant and antimicrobial activities of some novel stearic acid analogues” (2012).

Legend:
Format in all cases: functional
[1] = tested on: Candida albicans; assay: […] at 1000 ug/ml after 24 hrs by agar disc diffusion method; conditions: read-out: DIZ
How it was run: (§1)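 Agar disc diffusion on nutrient agar plates surface-spread with standard inoculum ([…], 0.5 McFarland). Whatman No.1 paper discs (6 mm, dry-heat sterilised 140 °C, 1 h) were soaked in test compound at two concentrations (500 and 1000, as tabulated). DMSO-only discs and solvent/growth controls were included. Plates were inverted and incubated 24 h at 37 °C. Zones of inhibition were measured, and percentage potency was calculated per Indian Pharmacopoeia.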

[2] = tested on: Candida albicans; assay: […] at 500 to 1000 ug/ml after 24 hrs by agar disc diffusion method; how it was run: as §1
[3] = tested on: Candida albicans; assay: […] at 500 ug/ml after 24 hrs by agar disc diffusion method; conditions: read-out: DIZ; how it was run: as §1
[4] = tested on: Pseudomonas aeruginosa; assay: Antibacterial activity against Pseudomonas aeruginosa at 500 to 1000 ug/ml after 24 hrs by agar disc diffusion method; how it was run: as §1
[5] = tested on: Mus musculus; assay: Antidepressant activity in Swiss albino mouse assessed as increase in dopamine level in brain at 30 mg/kg, ip by HPLC analysis; conditions: route intraperitoneal
[6] = tested on: Escherichia coli; assay: Antibacterial activity against Escherichia coli at 1000 ug/ml after 24 hrs by agar disc diffusion method; conditions: read-out: DIZ; how it was run: as §1
[7] = tested on: Staphylococcus aureus; assay: Antibacterial activity against Staphylococcus aureus at 1000 ug/ml after 24 hrs by agar disc diffusion method; conditions: read-out: DIZ; how it was run: as §1
[8] = tested on: Pseudomonas aeruginosa; assay: Antibacterial activity against Pseudomonas aeruginosa at 500 ug/ml after 24 hrs by agar disc diffusion method; conditions: read-out: DIZ; how it was run: as §1
[9] = tested on: Bacillus subtilis; assay: Antibacterial activity against Bacillus subtilis at 1000 ug/ml after 24 hrs by agar disc diffusion method; conditions: read-out: DIZ; how it was run: as §1
[10] = tested on: Escherichia coli; assay: Antibacterial activity against Escherichia coli at 500 to 1000 ug/ml after 24 hrs by agar disc diffusion method; how it was run: as §1
[11] = tested on: Staphylococcus aureus; assay: Antibacterial activity against Staphylococcus aureus at 500 to 1000 ug/ml after 24 hrs by agar disc diffusion method; how it was run: as §1
[12] = tested on: Bacillus subtilis; assay: Antibacterial activity against Bacillus subtilis at 500 to 1000 ug/ml after 24 hrs by agar disc diffusion method; how it was run: as §1
[13] = tested on: Mus musculus; assay: Antidepressant activity in Swiss albino mouse assessed as decrease in immobility time at 30 mg/kg, ip administered 30 mins before test measured for 4 mins of total 6 mins test by forced swim test; conditions: route intraperitoneal
How it was run: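 Forced swim test in inbred male Swiss albino mice (20–30 g), groups of 6, acclimatised one week. The 30 mg/kg dose was suspended in 0.5% CMC and given i.p. 30 min before the test; controls received vehicle. Mice swam singly in a glass tank with 15 cm water at 25 ± 3 °C. Immobility was timed over the last 4 min of a 6 min session. Dunnett's test was applied.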

[14] = tested on: Staphylococcus aureus; assay: Antibacterial activity against Staphylococcus aureus at 500 ug/ml after 24 hrs by agar disc diffusion method; conditions: read-out: DIZ; how it was run: as §1
[15] = tested on: Escherichia coli; assay: Antibacterial activity against Escherichia coli at 500 ug/ml after 24 hrs by agar disc diffusion method; conditions: read-out: DIZ; how it was run: as §1
[16] = tested on: Pseudomonas aeruginosa; assay: Antibacterial activity against Pseudomonas aeruginosa at 1000 ug/ml after 24 hrs by agar disc diffusion method; conditions: read-out: DIZ; how it was run: as §1
[17] = tested on: Bacillus subtilis; assay: Antibacterial activity against Bacillus subtilis at 500 ug/ml after 24 hrs by agar disc diffusion method; conditions: read-out: DIZ; how it was run: as §1

Row | Structure (SMILES) | zone of inhibition at 1000 µg/mL [1] | Activity [2] | zone of inhibition at 500 µg/mL [3] | Activity [4] | Activity [5] | zone of inhibition at 1000 µg/mL [6] | zone of inhibition at 1000 µg/mL [7] | zone of inhibition at 500 µg/mL [8] | zone of inhibition at 1000 µg/mL [9] | Activity [10] | Activity [11] | Activity [12] | Time [13] | zone of inhibition at 500 µg/mL [14] | zone of inhibition at 500 µg/mL [15] | zone of inhibition at 1000 µg/mL [16] | zone of inhibition at 500 µg/mL [17]
1 | CCCCCCCCCCCCCCCCCc1nnc(-c2ccccc2)o1 | 20 mm | 56.71% | 15 mm | 60.95% | 0.25 ng/mg | 18 mm | 21 mm | 16 mm | 16 mm | 93.3% | 94.6% | 75.78% | 70 s | 14 mm | 14 mm | 17 mm | 13 mm
2 | CCCCCCCCCCCCCCCCCc1nnc(-c2ccccc2)n1N | 22 mm | 65.97% | 15 mm | 59.45% | 0.367 ng/mg | 17 mm | 18 mm | 13 mm | 15 mm | 93.3% | 75.78% | 93.3% | 68.83 s | 13 mm | 16 mm | 16 mm | 12 mm
3 | CCCCCCCCCCCCCCCCCc1nn2c(-c3ccccc3)nnc2s1 | 19 mm | 92.57% | 15 mm | 93.88% | 1.455 ng/mg | 19 mm | 17 mm | 15 mm | 16 mm | 84.08% | 79.35% | 93.88% | 62.67 s | 16 mm | 16 mm | 19 mm | 13 mm
4 | CN(C)CCCN1c2ccccc2CCc2ccc(Cl)cc21 [CLOMIPRAMINE] |  |  |  |  | 0.42 ng/mg |  |  |  |  |  |  |  | 52.97 s |  |  |  | 
5 | CN(C)[C@@H]1C(O)=C(C(N)=O)C(=O)[C@@]2(O)C(O)=C3C(=O)c4c(O)cccc4[C@@](C)(O)[C@H]3C[C@@H]12 [TETRACYCLINE] |  |  |  |  |  | 23 mm | 19 mm | 16 mm | 20 mm |  |  |  |  | 18 mm | 18 mm | 22 mm | 13 mm
